# From ChEMBL document CHEMBL3259783, “Inhibitory effects of novel synthetic methimazole derivatives on mushroom tyrosinase and melanogenesis” (Bioorg Med Chem, 2014)
# Calls of active or inactive are those of the source. The calls are words filed in the database; no cut-off is given here.
# Assays:
# [1] = biological target: T1, Tyrosinase (Agaricus bisporus) (UniProt O42713); assay: (§1) Inhibition of mushroom tyrosinase-mediated L-tyrosine hydroxylation after 30 mins by ELISA
# T1 sequence (whole entry): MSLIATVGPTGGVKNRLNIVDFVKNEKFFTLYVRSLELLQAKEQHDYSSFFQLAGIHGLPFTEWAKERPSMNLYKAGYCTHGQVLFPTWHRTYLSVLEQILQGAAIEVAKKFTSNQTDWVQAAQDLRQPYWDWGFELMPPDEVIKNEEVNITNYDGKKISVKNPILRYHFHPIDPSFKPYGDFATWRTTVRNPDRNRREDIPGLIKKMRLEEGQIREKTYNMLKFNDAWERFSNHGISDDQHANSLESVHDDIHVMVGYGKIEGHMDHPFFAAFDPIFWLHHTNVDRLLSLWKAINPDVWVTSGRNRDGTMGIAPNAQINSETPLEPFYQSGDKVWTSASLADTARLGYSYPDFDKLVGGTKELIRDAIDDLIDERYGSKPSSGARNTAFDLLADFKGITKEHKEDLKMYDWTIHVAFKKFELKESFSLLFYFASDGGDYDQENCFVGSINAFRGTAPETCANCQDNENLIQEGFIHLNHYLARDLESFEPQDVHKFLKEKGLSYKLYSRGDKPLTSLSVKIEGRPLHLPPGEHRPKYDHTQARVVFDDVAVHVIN
# Summary of the method: (§2)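 Mushroom tyrosinase with L-tyrosine substrate; dipotassium hydrogen phosphate buffer as vehicle control. Mixture held 25 °C for 30 min, dopachrome read at 475 nm. Inhibition % = (1 − ABSsample/ABScontrol) × 100. IC50 from regression of the dose–response curve; triplicate, mean ± SD of 3 independent runs.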
# Tyrosinase [2] = biological target: T2, Tyrosinase (Agaricus bisporus, UniProt O42713); assay: as §1; summary of the method: as §2
# T2 sequence (O42713 whole entry): T1 sequence (whole entry)
# Tyrosinase [3] = biological target: T2, Tyrosinase; assay: Noncompetitive inhibition of mushroom tyrosinase-mediated L-tyrosine oxidation assessed as enzyme-inhibitor complex after 10 mins by Lineweaver-Burk plot analysis
# [4] = biological target: T1, Tyrosinase (Agaricus bisporus); assay: Noncompetitive inhibition of mushroom tyrosinase-mediated L-tyrosine oxidation assessed as enzyme-substrate-inhibitor complex after 10 mins by Lineweaver-Burk plot analysis
# [5] = Cytotoxicity against mouse B16/F10 cells at 1 mM after 24 hrs by MTT assay; type: cell-based; settings: b16-f10, 24 h, 1000 µM
# Summary of the method: (§3)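 B16/F10 cells in DMEM with 10% FBS, penicillin, streptomycin and amphotericin at 37 °C, 5% CO2. Seeded 3 × 10^4 per well, adhered 24 h, exposed to 1 or 2 mM compound in fresh DMEM for 24 h. MTT (0.5 mg/mL in PBS) added for 40 min at 37 °C; formazan dissolved in DMSO, A570 read. Viability as % of untreated control; triplicate.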
# [6] = Cytotoxicity against mouse B16/F10 cells at 2 mM after 24 hrs by MTT assay; type: cell-based; settings: b16-f10, 24 h, 2000 µM; summary of the method: as §3
# [7] = (§4) Antimelanogenic activity in mouse B16/F10 cells assessed as inhibition of alpha-MSH-induced melanin formation at 1 mM after 24 hrs by ELISA relative to control; type: functional; settings: B16-F10, 24 h
# Summary of the method: (§5)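 B16/F10 cells seeded 1 × 10^5 per well, grown 48 h at 37 °C, 5% CO2; stimulated with 100 nM α-MSH for 24 h, then exposed to 1 mM test agent (kojic acid reference) for 24 h. After PBS washes, pellets dissolved in 1 N NaOH/10% DMSO, 1 h at 80 °C; A405 read. Content = sample/control × 100%; triplicate, mean ± SD.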
# [8] = biological target: T1, Tyrosinase (Agaricus bisporus); assay: Mixed-type inhibition of mushroom tyrosinase-mediated L-tyrosine oxidation assessed as enzyme-substrate-inhibitor complex after 10 mins by Lineweaver-Burk plot analysis
# Tyrosinase [9] = biological target: T2, Tyrosinase; assay: Mixed-type inhibition of mushroom tyrosinase-mediated L-tyrosine oxidation assessed as enzyme-inhibitor complex after 10 mins by Lineweaver-Burk plot analysis
# B16-F10 = assay: as §4; type: functional; summary of the method: as §5
SMILES,inhibition [1],IC50 (Tyrosinase [2]),inhibition at 1000 µM [7],also measured
Cn1ccn(CC(N)C(=O)O)c1=S (stereo not drawn),inactive,,,
COC(=O)C(N)Cn1ccn(C)c1=S (stereo not drawn),inactive,,,
Cn1ccn(C(=O)OC(C)(C)C)c1=S,Dose-dependent effect,1.45 mM,49.3%,Ki (Tyrosinase [3]): 1.75 mM; Kis [4]: 1.75 mM; Activity [5]: Non-toxic; Activity [6]: Non-toxic
COC(=O)C(Cn1ccn(C)c1=S)NC(=O)OC(C)(C)C (stereo not drawn),inactive,,,
O=c1cc(CO)occ1O [KOJIC ACID],,,56.9%,

# Continued, in another order:
inhibition [1],IC50 (Tyrosinase [2]),SMILES,inhibition at 1000 µM [7],also measured
Dose-dependent effect,,Cn1ccnc1S [METHIMAZOLE],88.7%,Kis [8]: 1.91 mM
Dose-dependent effect,4.11 mM,Sc1ncc[nH]1,,Ki (Tyrosinase [9]): 0.57 mM; Kis [8]: 2.8 mM; Activity [5]: Toxic; inhibition (B16-F10): Active
,1.43 mM,Cn1cc[nH]c1=S [METHIMAZOLE],,Ki (Tyrosinase [9]): 0.47 mM; Activity [6]: Toxic
